Results taken from ChEMBL document CHEMBL2057134, “Small molecule tertiary amines as agonists of the nuclear hormone receptor Rev-erbα” (Bioorg Med Chem Lett, 2012).
pEC50: −log10 of the molar value.

Experiments:
[1] = target: T1, Nuclear receptor subfamily 1 group D member 1 (Homo sapiens) (UniProt P20393); test: Agonist activity at Rev-Erbalpha expressed in HEK293 cells coexpressing […] promoter assessed as repression of transcription at 10 uM after 24 hrs by dual-Glo luciferase assay relative to control; type: functional, cell-based
T1 sequence (whole entry): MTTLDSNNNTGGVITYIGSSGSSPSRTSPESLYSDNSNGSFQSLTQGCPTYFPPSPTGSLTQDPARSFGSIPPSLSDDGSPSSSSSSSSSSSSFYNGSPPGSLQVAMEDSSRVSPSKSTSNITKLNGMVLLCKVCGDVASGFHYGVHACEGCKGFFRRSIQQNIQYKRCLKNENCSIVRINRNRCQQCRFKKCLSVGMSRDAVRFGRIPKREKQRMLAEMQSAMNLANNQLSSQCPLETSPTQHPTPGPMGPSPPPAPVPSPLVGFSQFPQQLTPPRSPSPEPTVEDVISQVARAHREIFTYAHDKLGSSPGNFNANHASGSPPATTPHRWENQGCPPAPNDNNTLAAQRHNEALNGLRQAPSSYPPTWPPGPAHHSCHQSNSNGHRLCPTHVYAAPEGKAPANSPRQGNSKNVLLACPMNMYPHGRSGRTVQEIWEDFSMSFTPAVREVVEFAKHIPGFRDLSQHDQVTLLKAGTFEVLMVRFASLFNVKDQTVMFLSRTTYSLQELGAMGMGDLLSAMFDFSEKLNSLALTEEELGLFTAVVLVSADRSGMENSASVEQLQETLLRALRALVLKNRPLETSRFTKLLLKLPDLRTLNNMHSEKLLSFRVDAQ
How it was run: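 Cells co-transfected with full-length Rev-erbα expression plasmid plus Bmal1 promoter-luciferase reporter; renilla luciferase for normalization and toxicity check. Average of 2 or more experiments.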

[2] = target: T2, Nuclear receptor subfamily 1 group D member 1 (Homo sapiens, UniProt P20393); test: Agonist activity at Rev-Erbalpha expressed in HEK293 cells coexpressing […] promoter assessed as repression of transcription after 24 hrs by dual-Glo luciferase assay; type: functional, cell-based
T2 sequence (P20393 whole entry): T1 sequence (whole entry)
How it was run: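 Cells co-transfected with full-length Rev-erbα expression plasmid and Bmal1 promoter-driven luciferase reporter. Renilla luciferase used for normalization and toxicity monitoring. Average of 2 or more experiments.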

[3] = Drug uptake in C57BL/6 mouse brain at 10 mg/kg, ip measured after 2 hrs by LC-MS/MS analysis; type: ADME, organism-based; set-up: dose 10 mg/kg, route intraperitoneal; conditions: read-out: Drug uptake
How it was run: (§1)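 C57Bl6 mice (n = 3) given 10 mg/kg IP in 10:10:80 DMSO:Tween:water; blood and brain collected at 2 h. Plasma frozen at −80°C. Plasma and brain mixed with acetonitrile (1:5 v:v or w:v), brain probe-sonicated. Drug quantified by LC-MS/MS against standards in plasma or blank brain matrix.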

[4] = Plasma concentration in C57BL/6 mouse at 10 mg/kg, ip measured after 2 hrs by LC-MS/MS analysis; type: ADME, organism-based; set-up: dose 10 mg/kg, route intraperitoneal; how it was run: as §1
[5] = Drug uptake in C57BL/6 mouse brain at 50 mg/kg, ip measured after 8 hrs by LC-MS/MS analysis

Row | Ratio [1] | pEC50 [2] | Compound | further results
1 | 1 |  | O=[N+]([O-])c1ccc(CN(Cc2ccc(Cl)cc2)CC2CCN(Cc3ccccc3)C2)s1 (racemic) | 
2 | 0.3 | 6.24 | CS(=O)(=O)N1CCC(CN(Cc2ccc(Cl)cc2)Cc2ccc([N+](=O)[O-])s2)C1 (racemic) | concentration at 2 h [3]: 1300 nM; concentration at 2 h [4]: 540 nM
3 | > 1 |  | Cc1ccc(S(=O)(=O)N2CCC(CN(Cc3ccc(Cl)cc3)Cc3ccc([N+](=O)[O-])s3)C2)cc1 (racemic) | 
4 | 1.2 |  | CC(C)(C)OC(=O)CNCc1ccc(Cl)cc1 | 
5 | 0.14 |  | CC(C)(C)OC(=O)N1CCCC(N(Cc2ccc(Cl)cc2)Cc2ccc([N+](=O)[O-])s2)C1 (racemic) | 
6 | 0.5 | 5.60 | Cc1ccc(S(=O)(=O)N(Cc2ccc(Cl)cc2)Cc2ccc([N+](=O)[O-])s2)cc1 | 
7 | 0.95 |  | CN1CCC(CN(Cc2ccc(Cl)cc2)Cc2ccc([N+](=O)[O-])s2)C1 (racemic) | 
8 | 0.31 |  | CC(C)(C)OC(=O)N1CCC(N(Cc2ccc(Cl)cc2)Cc2ccc([N+](=O)[O-])s2)CC1 | 
9 | 0.6 | 5.60 | CC(C)(C)OC(=O)CN(Cc1ccc([N+](=O)[O-])s1)Cc1cccc2ccccc12 | 
10 | 0.37 | 6.10 | CC(C)(C)OC(=O)CN(Cc1ccc([N+](=O)[O-])s1)S(=O)(=O)c1cccc2ccccc12 | 
11 | 1.1 |  | CC(C)(C)OC(=O)CN(Cc1ccc(Cl)cc1)CC1CCCC1 | 
12 | 0.82 |  | CC(C)(C)OC(=O)CN(Cc1ccc(Cl)cc1)Cc1nc2ccccc2s1 | 
13 | 0.5 | 5.52 | Cc1ccc(S(=O)(=O)N(CC(=O)OC(C)(C)C)Cc2ccc([N+](=O)[O-])s2)cc1 | 
14 | 1.1 |  | CC(C)(C)OC(=O)CN(Cc1ccccc1)Cc1ccc([N+](=O)[O-])s1 | 

Continued, molecule first:

Row | Compound | Ratio [1] | pEC50 [2] | further results
15 | CC(C)(C)OC(=O)CN(Cc1ccc([N+](=O)[O-])s1)C(=O)c1cccc2ccccc12 | 0.48 | 5.59 | 
16 | CC(C)(C)OC(=O)N1CCC(N(Cc2ccc(Cl)cc2)Cc2ccc([N+](=O)[O-])s2)C1 (racemic) | 0.24 | 5.80 | 
17 | CC(C)(C)OC(=O)CN(Cc1ccc(Cl)cc1)Cc1cnc[nH]1 | 0.88 |  | 
18 | NC(=O)CN(Cc1ccc(Cl)cc1)Cc1ccc([N+](=O)[O-])s1 | 0.75 | 5.52 | 
19 | O=[N+]([O-])c1ccc(CN(Cc2ccc(Cl)cc2)CC2CCN(S(=O)(=O)Cc3ccccc3)C2)s1 (racemic) | 0.4 | 6.20 | 
20 | O=[N+]([O-])c1ccc(CN(Cc2ccc(Cl)cc2)CC2CCCCC2)s1 | 0.3 | 5.13 | 
21 | CC(C)(C)OC(=O)CN(Cc1ccc([N+](=O)[O-])cc1)Cc1ccc([N+](=O)[O-])s1 | 0.58 | 5.60 | 
22 | O=C(c1cccc2ccccc12)N(Cc1ccc(Cl)cc1)Cc1ccc([N+](=O)[O-])s1 | 0.4 | 5.59 | 
23 | O=[N+]([O-])c1ccc(CN(Cc2ccc(Cl)cc2)Cc2nc3ccccc3s2)s1 | 0.5 | 5.40 | 
24 | O=[N+]([O-])c1ccc(CN(Cc2ccc(Cl)cc2)Cc2ccc3ccccc3c2)s1 | 0.7 | 5.06 | 
25 | CC(C)(C)OC(=O)N1CCCC(CN(Cc2ccc(Cl)cc2)Cc2ccc([N+](=O)[O-])s2)C1 (racemic) | 0.9 |  | 
26 | N#CCN(Cc1ccc(Cl)cc1)Cc1ccc([N+](=O)[O-])s1 | 0.79 | 5.60 | 
27 | CC(C)(C)OC(=O)CN(Cc1ccncc1)Cc1ccc(Cl)cc1 | 0.81 |  | 
28 | O=C(Nc1ccc([N+](=O)[O-])cc1)N1CCC(CN(Cc2ccc(Cl)cc2)Cc2ccc([N+](=O)[O-])s2)C1 (racemic) | 0.37 | 6.40 | 
29 | CC(C)(C)OC(=O)N1CCC(CN(Cc2ccc(Cl)cc2)Cc2ccc([N+](=O)[O-])s2)C1 (racemic) | 0.33 | 5.74 | 
30 | CC(C)(C)OC(=O)N1CCC(CN(Cc2ccc(Cl)cc2)Cc2ccc([N+](=O)[O-])s2)CC1 | 0.8 |  | 

Row | Compound | Ratio [1] | pEC50 [2] | further results
31 | O=C(Oc1ccccc1)N1CCC(CN(Cc2ccc(Cl)cc2)Cc2ccc([N+](=O)[O-])s2)C1 (racemic) | 0.55 |  | 
32 | CC(C)(C)OC(=O)CN(Cc1ccc(F)cc1)Cc1ccc([N+](=O)[O-])s1 | 0.77 | 5.70 | 
33 | O=[N+]([O-])c1ccc(CN(Cc2ccc(Cl)cc2)Cc2ccc(C(F)(F)F)cc2)s1 | 0.45 | 5.26 | 
34 | COc1ccc(CN(CC(=O)OC(C)(C)C)Cc2ccc([N+](=O)[O-])s2)cc1 | 0.68 | 5.54 | 
35 | CC(C)(C)OC(=O)CN(Cc1ccc(Cl)cc1)Cc1cccs1 | 0.93 |  | 
36 | O=[N+]([O-])c1ccc(CN(Cc2ccc(Cl)cc2)CC2COc3ccccc3O2)s1 (racemic) | 0.4 | 5.11 | 
37 | O=C(Nc1ccccc1)N1CCC(CN(Cc2ccc(Cl)cc2)Cc2ccc([N+](=O)[O-])s2)C1 (racemic) | 0.33 | 6.21 | 
38 | CCOC(=O)N1CCC(CN(Cc2ccc(Cl)cc2)Cc2ccc([N+](=O)[O-])s2)C1 (racemic) [SR9009] |  |  | concentration at 8 h [5]: 8700 nM
39 | COC(=O)CN(Cc1ccc(Cl)cc1)Cc1ccc([N+](=O)[O-])s1 | 0.8 | 5.41 | 
40 | O=[N+]([O-])c1ccc(CN(Cc2ccc(Cl)cc2)CC2CCN(S(=O)(=O)c3cccc4ccccc34)C2)s1 (racemic) | 0.45 | 6.35 | 
41 | C=CCOC(=O)N1CCC(CN(Cc2ccc(Cl)cc2)Cc2ccc([N+](=O)[O-])s2)C1 (racemic) | 0.35 | 6.17 | 
42 | CC(=O)N1CCC(CN(Cc2ccc(Cl)cc2)Cc2ccc([N+](=O)[O-])s2)C1 (racemic) | 0.35 | 5.80 | 
43 | CS(=O)(=O)n1ccc(CN(Cc2ccc(Cl)cc2)Cc2ccc([N+](=O)[O-])s2)c1 | 1 |  | 
44 | O=C(O)CN(Cc1ccc(Cl)cc1)Cc1ccc([N+](=O)[O-])s1 | 0.85 |  | 
45 | CC(C)(C)OC(=O)CN(Cc1ccc2ccccc2c1)Cc1ccc([N+](=O)[O-])s1 | 0.6 |  | 
46 | CCCCNC(=O)N1CCC(CN(Cc2ccc(Cl)cc2)Cc2ccc([N+](=O)[O-])s2)C1 (racemic) | 0.35 | 6.17 | concentration at 2 h [3]: 240 nM; concentration at 2 h [4]: 530 nM
